Laboratory results: ChEMBL document CHEMBL1142242, “Indanylacetic acid derivatives carrying 4-thiazolyl-phenoxy tail groups, a new class of potent PPAR alpha/gamma/delta pan agonists: synthesis, structure-activity relationship, and in vivo efficacy” (J Med Chem, 2007)

How the values were obtained:
[1] = target: T1, Peroxisome proliferator-activated receptor alpha (Homo sapiens, UniProt Q07869); assay: Agonist activity at human PPAR alpha by FRET assay; format: functional
T1 sequence (Q07869 whole entry): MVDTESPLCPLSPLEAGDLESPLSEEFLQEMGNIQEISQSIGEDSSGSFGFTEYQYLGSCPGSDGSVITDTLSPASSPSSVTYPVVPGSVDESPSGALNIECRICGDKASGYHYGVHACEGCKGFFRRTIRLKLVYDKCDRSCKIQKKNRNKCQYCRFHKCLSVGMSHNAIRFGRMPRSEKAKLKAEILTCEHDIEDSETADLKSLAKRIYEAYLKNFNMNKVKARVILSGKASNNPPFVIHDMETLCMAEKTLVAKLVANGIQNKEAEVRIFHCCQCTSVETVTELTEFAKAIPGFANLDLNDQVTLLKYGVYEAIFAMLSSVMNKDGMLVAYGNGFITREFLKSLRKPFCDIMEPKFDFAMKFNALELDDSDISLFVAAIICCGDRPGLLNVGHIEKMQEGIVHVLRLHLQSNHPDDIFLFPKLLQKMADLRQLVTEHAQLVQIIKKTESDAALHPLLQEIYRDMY
Method in brief: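 Human PPARα ligand binding domain (GST-tagged) association with biotin-labeled co-activator CBP; Eu-labeled anti-GST antibody and streptavidin-APC; incubated 2 h at rt in buffer with or without compound; fluorescence read at 615 or 655 nm emission, 340 nm excitation.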

[2] = target: T2, Peroxisome proliferator-activated receptor delta (Homo sapiens, UniProt Q03181); assay: Agonist activity at human PPAR delta by FRET assay; format: functional
T2 sequence (Q03181 whole entry): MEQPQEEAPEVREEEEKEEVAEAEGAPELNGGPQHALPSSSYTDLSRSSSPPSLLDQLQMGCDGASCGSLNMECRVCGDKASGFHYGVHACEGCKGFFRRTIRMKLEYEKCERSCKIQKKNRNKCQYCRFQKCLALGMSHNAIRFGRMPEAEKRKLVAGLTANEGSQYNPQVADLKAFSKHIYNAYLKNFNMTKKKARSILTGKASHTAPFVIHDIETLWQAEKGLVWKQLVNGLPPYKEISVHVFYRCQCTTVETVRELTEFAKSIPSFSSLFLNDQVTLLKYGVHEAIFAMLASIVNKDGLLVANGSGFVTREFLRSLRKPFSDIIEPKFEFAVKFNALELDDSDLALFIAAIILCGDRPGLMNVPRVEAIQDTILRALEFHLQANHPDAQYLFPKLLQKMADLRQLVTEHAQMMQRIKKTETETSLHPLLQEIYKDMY

[3] = target: T3, Peroxisome proliferator-activated receptor gamma (Mus musculus, UniProt P37238); assay: Agonist activity at PPAR gamma in mouse 3T3L1 cells assessed as increase in insulin receptor by IRBA; format: functional, cell-based, 3T3-L1
T3 sequence (P37238 whole entry): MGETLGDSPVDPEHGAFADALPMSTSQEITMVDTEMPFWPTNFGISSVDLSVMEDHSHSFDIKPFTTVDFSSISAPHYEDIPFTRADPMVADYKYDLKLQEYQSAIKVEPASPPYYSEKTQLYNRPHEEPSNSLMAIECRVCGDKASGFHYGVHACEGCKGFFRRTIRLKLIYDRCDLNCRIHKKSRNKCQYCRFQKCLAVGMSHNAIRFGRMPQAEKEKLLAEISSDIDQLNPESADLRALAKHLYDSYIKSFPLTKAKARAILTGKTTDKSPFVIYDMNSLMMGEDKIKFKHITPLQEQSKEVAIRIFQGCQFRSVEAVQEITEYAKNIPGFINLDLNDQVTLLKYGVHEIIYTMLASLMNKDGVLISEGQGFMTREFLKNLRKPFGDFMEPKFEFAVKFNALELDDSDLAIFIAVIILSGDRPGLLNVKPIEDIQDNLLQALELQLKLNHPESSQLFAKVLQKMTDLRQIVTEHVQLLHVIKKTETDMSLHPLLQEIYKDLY

Row | SMILES | EC50 [1] [nM] | EC50 [2] [nM] | EC50 [3] [nM]
1 | COc1ncc(-c2ccc(OCCCOc3ccc4c(c3)CC[C@H]4CC(=O)O)cc2)c(OC)n1 | > 10000 | 5.6 | 300
2 | COc1cc(-c2nc3c(s2)CCCO3)ccc1OCCCOc1ccc2c(c1)CC[C@H]2CC(=O)O | 328 | 1.3 | 181
3 | Cc1noc2cc(OCCCOc3ccc4c(c3)CC[C@H]4CC(=O)O)ccc12 | > 10000 | 16 | 3660
4 | CCCc1c(OCCCOc2ccc3c(c2)CC[C@H]3CC(=O)O)ccc2c1ccn2C | > 10000 | 29 | > 10000
5 | O=C(O)C[C@@H]1CCc2cc(OCCCOc3ccc4cc[nH]c4c3)ccc21 | > 10000 | 19 | > 10000
6 | O=C(O)C[C@@H]1CCc2cc(OCCCOc3ccc(-c4cccnc4)cc3)ccc21 | 1690 | 2.3 | 550
7 | CCOc1csc(-c2ccc(OCCCOc3ccc4c(c3)CC[C@H]4CC(=O)O)cc2)n1 | 100 | 1.2 | 753
8 | COc1cc(-c2nc(C)c(C(=O)O)s2)ccc1OCCCOc1ccc2c(c1)CC[C@H]2CC(=O)O | 10000 | 28 | 1000
9 | CCCc1cc(-c2nc(CC(=O)O)cs2)ccc1OCCCOc1ccc2c(c1)CC[C@H]2CC(=O)O | 2480 | 4.6 | 27
10 | Cc1ccc(OCCCOc2ccc3c(c2)CC[C@H]3CC(=O)O)cc1C | > 10000 | 67 | > 10000
11 | COc1cc(-c2nc(C)c(C(C)=O)s2)ccc1OCCCOc1ccc2c(c1)CC[C@H]2CC(=O)O | 560 | 3.4 | 49
12 | CCc1csc(-c2ccc(OCCCOc3ccc4c(c3)CC[C@H]4CC(=O)O)cc2)n1 | 1280 | 4.4 | 874
13 | Cc1nc(-c2ccc(OCCCOc3ccc4c(c3)CC[C@H]4CC(=O)O)cc2)sc1C(=O)O | 10000 | 218 | 312
14 | COc1csc(-c2ccc(OCCCOc3ccc4c(c3)CC[C@H]4CC(=O)O)cc2)n1 | 5800 | 1.3 | 300
15 | COc1cc(C)ccc1OCCCOc1ccc2c(c1)CC[C@H]2CC(=O)O | > 10000 | 7.5 | 1670
16 | Cc1cccc(-c2ccc(OCCCOc3ccc4c(c3)CC[C@H]4CC(=O)O)cc2)n1 | 5260 | 2.2 | 550
17 | CCOc1nc(-c2ccc(OCCCOc3ccc4c(c3)CC[C@H]4CC(=O)O)c(OC)c2)sc1CC | 520 | 5.4 | 362
18 | O=C(O)C[C@@H]1CCc2cc(OCCCOc3ccc(-c4cncnc4)cc3)ccc21 | 7280 | 11 | 970
19 | CCOc1ccc(OCCCOc2ccc3c(c2)CC[C@H]3CC(=O)O)cc1 | > 10000 | 6.6 | 940
20 | CCCc1ccccc1OCCCOc1ccc2c(c1)CC[C@H]2CC(=O)O | > 10000 | 2.4 | 1520
21 | O=C(O)C[C@@H]1CCc2cc(OCCCOc3ccc4ncoc4c3)ccc21 | > 10000 | 130 | > 10000
22 | CC(=O)c1sc(-c2ccc(OCCCOc3ccc4c(c3)CC[C@H]4CC(=O)O)cc2)nc1C | 2530 | 6.9 | 480
23 | O=C(O)C[C@@H]1CCc2cc(OCCCOc3ccccc3)ccc21 | > 10000 | 44 | > 10000
24 | CCOc1csc(-c2ccc(OCCCOc3ccc4c(c3)CC[C@H]4CC(=O)O)c(OC)c2)n1 | 1350 | 3.4 | 920
25 | CCCc1cc(-c2nc(C(C)(C)C)cs2)ccc1OCCCOc1ccc2c(c1)CC[C@H]2CC(=O)O | 87 | 11 | 18
26 | O=C(O)C[C@@H]1CCc2cc(OCCCOc3ccc(C(F)(F)F)cc3)ccc21 | 1610 | 4.2 | 5580
